The list is not random: actives were taken first. Their share in the collection is about 2.9%.
Runt-CBFb FRET: inhibitors of human RUNX1 Runt domain binding to CBFb; Q01196+Q13951; Cerulean-Runt/Venus-CBFb FRET ratio 530/480, 1 h; inhibition, % at 20 µM; 220,000 tested, 0.46% active; AID 1496;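 active means inhibition over about 50% at 20 µM in the single-dose screen, limit read from the data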;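 further: 0% = DMSO wells and 100% = excess unlabeled CBFb competitor control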
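Assay system: Cerulean-Runt domain / Medium: Tris 50 mM pH 7.5, KCl, K2SO4, 0.01% BSA / Timing: protein complex preformed 1 h, compound exposure 1 h, room temperature, dark / Measured by: FRET, excitation 422 nm, emission at 530 and 480 nm / Evaluation: loss of energy transfer signal / Control set: 5 µM unlabeled CBFb as full-inhibition high control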
Runt-SMMHC FRET: Runt domain-CBFb-SMMHC interaction inhibition | Q01196+Q13951 | 220,000 tested, 0.74% active | Cerulean-Runt/Venus-CBFb-SMMHC FRET ratio 530/480, 1 h | inhibition, % at 20 µM;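 active means mean inhibition across duplicate retests at 20 µM reaching about 50%, limit read from the data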;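 further: 0% = DMSO wells and 100% = wells with excess untagged CBFb-SMMHC; inhibitors lower the FRET ratio by blocking Runt binding to CBFb-SMMHC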
M18AAP inhibitor: PfM18AAP enzyme inhibition | recombinant PfM18AAP, H-Glu-NHMec fluorogenic cleavage | inhibition, % at 7.35 µM | 290,000 tested, 1.2% active | AID 1822;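 active means inhibition above the campaign mean inhibition over all tested compounds plus 3 SD, cut at about 28% in these data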;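 further: 0% = plate median of test compound wells and 100% = 2 mM ZnCl2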
RBBP9 inh: inhibitors of human serine hydrolase RBBP9. recombinant RBBP9, FP-Rh probe fluorescence polarization. inhibition, % at 7.94 µM. 220,000 tested, 0.2% active;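 active means inhibition above the campaign mean of all tested compounds plus 3 SD, cut at about 14% in these data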;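 further: plate controls were DMSO wells with RBBP9 for no effect and wells lacking RBBP9 protein for full effect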
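Measured by – fluorescence polarization · Test system – RBBP9 protein · Input – 2.5 µM RBBP9 dispensing solution, before mixing · Measure – percent inhibition from mP, scaled between DMSO and no-protein wells · Benchmarks – DMSO-treated enzyme wells and wells lacking RBBP9 · Times – preincubation 30 min plus labeling 45 min at 25 °C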
RanGTP-Imp inh: disruptors of Ran-importin-beta complex formation – biochemical, FRET, CFP-Ran, YFP-importin-beta, homogeneous, primary screen | cell-free CFP-Ran/YFP-importin-beta FRET ratio | 300,000 tested, 1.1% active | inhibition, % (test concentration not listed);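 active means more than half of the replicate wells show a fall in the fluorescence ratio signal beyond about 16%, limit read from the data, passing the limit was not always enough; inconclusive means exactly half of the replicate wells pass the set limit; inactive means fewer than half of replicates pass the limit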;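 further: 0% = DMSO wells and 100% = Ran loaded with GDP instead of GTP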
Hck Nef HTS: human Hck-Nef kinase inhibition; Recombinant Hck-YEEI plus Nef, Z-Lyte FRET kinase assay; inhibition, % at 20 µM; 220,000 tested, 0.68% active; P08631;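 active means Hck-Nef kinase inhibition above about 50%, limit read from the data; inactive means inhibition below that limit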;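 further: 0% = DMSO with Hck plus Nef and 100% = Hck alone without Nef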
Target sequence (P08631 whole entry, looked up): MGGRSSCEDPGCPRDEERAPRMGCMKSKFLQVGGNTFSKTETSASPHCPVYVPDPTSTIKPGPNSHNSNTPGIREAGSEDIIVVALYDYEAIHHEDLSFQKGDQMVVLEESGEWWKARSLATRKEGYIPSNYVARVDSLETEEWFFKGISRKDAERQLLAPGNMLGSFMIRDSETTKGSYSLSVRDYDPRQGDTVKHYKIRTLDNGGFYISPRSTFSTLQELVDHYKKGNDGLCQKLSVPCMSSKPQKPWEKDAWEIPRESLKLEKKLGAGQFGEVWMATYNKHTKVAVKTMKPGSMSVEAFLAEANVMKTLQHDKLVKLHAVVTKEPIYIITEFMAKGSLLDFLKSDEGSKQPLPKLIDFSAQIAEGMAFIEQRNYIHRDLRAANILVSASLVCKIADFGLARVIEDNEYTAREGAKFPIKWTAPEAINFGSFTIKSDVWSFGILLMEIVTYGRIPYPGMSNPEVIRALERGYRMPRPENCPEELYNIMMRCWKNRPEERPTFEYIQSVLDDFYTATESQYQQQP
Starred values were filed as active, the others as inactive; ? = inconclusive; nt = not tested or not shown.

SMILES	Runt-CBFb FRET	Runt-SMMHC FRET	M18AAP inhibitor	RBBP9 inh	RanGTP-Imp inh	Hck Nef HTS
O=C(NCc1ccccn1)Nc1ccccc1F	nt	nt	-11	nt	2	nt
CC(/C=N/NC(=S)Nc1cccc(S(=O)(=O)N(C)C)c1)c1ccccc1 (stereo unspecified)	6	6	33*	-6	-2	5
O=C(NC(=O)c1ccc(C(F)(F)F)cc1)Nc1ccc(-c2cnco2)cc1	-1	1	1	-7	5	30
Cc1cc([N+](=O)[O-])c(C)cc1-c1ccc(/C=N/n2cnnc2)o1	nt	nt	15	nt	-3	nt
CN1C(=O)C(C)(C)c2cc(S(=O)(=O)NCC3CCC(C(=O)NCc4ccccc4)CC3)ccc21 (stereo unspecified)	nt	nt	4	nt	?	nt
CCOC(=O)c1c(C)[nH]c(C)c1S(=O)(=O)N(C)CC(=O)NCc1ccc(F)cc1	nt	nt	-1	nt	-2	nt
CCCC(=O)Nc1c2c(nn1-c1ccc([N+](=O)[O-])cc1)CS(=O)(=O)C2	nt	nt	1	nt	-1	nt
Cn1c(CNC(=O)c2ccc3c(c2)OCO3)nnc1SCC(=O)Nc1ccc(F)cc1	nt	nt	2	nt	-3	nt
Cc1ccc(C2=N/C(=C\N(C)C)C(=O)O2)cc1	0	-1	-3	-9	17*	4
CCN(CC)c1ccc(/C=C(\C#N)C(=O)NCc2ccco2)cc1	19	60*	9	-13	nt	7
O=C1NC(=Nc2ccc(O)cc2)S/C1=C\C=C\c1ccco1	10	-11	22	7	2	94*
CCOC(=O)N1CCC(Nc2nc3ccccc3nc2NS(=O)(=O)c2ccc(Cl)cc2)CC1	11	34	-17	0	19*	1
O=C(NC1CCCc2ccccc21)N[C@@H](Cc1ccccc1)C(=O)O (stereo partly specified)	nt	nt	-5	nt	0	nt
COc1ccc(CNC(=O)c2cc3c(=O)n4cccc(C)c4nc3n(CC3CCCO3)c2=N)cc1 (stereo unspecified)	nt	nt	12	nt	77*	nt
Nc1cnccc1C(=O)O	0	-15	9	-8	0	3
O=C(CCSCc1ccccc1F)NCc1ccc(F)cc1	nt	nt	9	nt	-2	nt
COc1ccc(C2CC(c3ccccc3)=NN2c2ccc(/C=N/NC(=O)c3ccncc3)cc2)cc1 (stereo unspecified)	-112	-248	-3	1	19*	4
O=C(Nc1ccc(NC(=O)C2CCCCC2)nc1)c1cccs1	1	1	8	1	-7	30
CC(=O)c1ccc(S(=O)(=O)NC2CC(=O)N(c3ccc(Cl)cc3)C2)cc1 (stereo unspecified)	nt	nt	nt	nt	-2	nt
Cc1ccnc(NC(c2ccccc2O)c2oc(CO)cc(=O)c2O)c1 (stereo unspecified)	-2	8	17	1	4	7
O=C(Nc1cc(Cl)ccc1-n1cncn1)C1CC1	nt	nt	nt	nt	0	nt
COc1ccc(CCC(=O)NNC(=S)NCc2ccc(F)cc2)cc1	-1	-4	2	-4	23*	19
COc1cccc2sc3ccc(C#CC4(O)CCCCC4)cc3c(=O)c12	nt	nt	8	nt	49*	nt
O=C(O)c1ccccc1NC(=O)C1C2C=CC(C2)C1C(=O)O (stereo unspecified)	nt	nt	3	nt	-3	nt
CCN(C(=O)Cn1cnc2cc([N+](=O)[O-])ccc2c1=O)C1CCS(=O)(=O)C1 (stereo unspecified)	0	-15	4	3	14*	21
SMILES	Runt-CBFb FRET	Runt-SMMHC FRET	M18AAP inhibitor	RBBP9 inh	RanGTP-Imp inh	Hck Nef HTS
CCn1c(SCc2nc3sc(C(=O)O)c(C)c3c(=O)[nH]2)nc2ccccc21	-50	-153	33*	0	-18	11
Oc1c(Br)cc(Br)cc1C=Nc1cccnc1	nt	nt	30*	nt	-24	nt
Cc1ccc(N=c2oc3cc(O)ccc3cc2C(N)=O)cc1	10	46	2	0	181*	46
COC(=O)c1c(NC(=O)Cc2ccc(OC)c(S(=O)(=O)N3CCOCC3)c2)sc(C)c1C	nt	nt	nt	nt	0	nt
COC(=O)C1=CN(Cc2cccs2)C=C(C(=O)OC)C1c1cccc(O)c1	98*	133*	1	1	11	42
COc1ccc(C2=CC(c3c(C)nn(-c4ccccc4)c3Cl)n3nnnc3N2)cc1OC (stereo unspecified)	31	86*	10	-7	nt	2
CCN(CC)c1ccc(NC(=O)C2CCCN(S(=O)(=O)c3cccnc3)C2)c(C)c1 (stereo unspecified)	14	14	28*	-7	0	1
CN1CCN(C(=O)C2CCC(=O)N(CCc3cccc(F)c3)C2)CC1 (stereo unspecified)	nt	nt	-1	nt	5	nt
COC(=O)C1=C(CS(=O)(=O)c2cc(Cl)ccc2OC)NC(=O)NC1c1ccc(O)c(OC)c1 (stereo unspecified)	nt	nt	-1	nt	3	nt
CCOCCCn1c(=NC(=O)c2ccco2)c(C(=O)OCC)cc2c(=O)n3cccc(C)c3nc21	12	81*	17	-2	152*	133*
N#C/C(=C\c1c(Oc2ccc(Cl)cc2)nc2ccccn2c1=O)C(=O)NC1CCS(=O)(=O)C1 (stereo unspecified)	nt	nt	4	nt	51*	nt
Cc1cc(Oc2nc3ccccn3c(=O)c2/C=C(\C#N)C(=O)NC2CCS(=O)(=O)C2)ccc1Cl (stereo unspecified)	nt	nt	4	nt	59*	nt
Cc1cc(C)c2c(CC(=O)NNC(=O)c3ccccc3)coc2c1	nt	nt	-5	nt	-4	nt
O=[N+]([O-])c1cccc(C(=NCc2ccccc2)NO)c1	nt	nt	-3	nt	-5	nt
Nc1cccc2c1C(=O)N(C(=O)/C=C/c1cccc(F)c1)C2=O	-42	90*	-7	-4	27*	16
C/C(=N\NC(=O)c1nnn(-c2nonc2N)c1C(C)C)c1cc(C)sc1C	nt	nt	2	nt	97*	nt
CCNC(=O)/C(C#N)=C/c1c(N2CCOCC2)nc2ccccn2c1=O	63*	81*	-2	0	9	15
Cc1cccc(-c2nc3c(c(SCC(=O)N4CCOCC4)n2)COC(C)(C)C3)c1	nt	nt	-1	nt	6	nt
CCCNC(=O)c1c(NC(=O)C2COc3ccccc3O2)sc2c1CCCC2 (stereo unspecified)	-2	3	5	-2	5	2
CCOC(=O)c1cc2c(ccn2C)n1CC(=O)N1CCCC(C)C1 (stereo unspecified)	23	-15	19	-7	24*	1
Cc1cc(Cl)ccc1NC(=S)N1CCN(C(=O)c2ccco2)CC1	nt	nt	4	nt	5	nt
CCN1CCc2c(C#N)c(N3CCOCC3)nc(NCCO)c2C1	33	62*	4	-9	54*	1
O=C(O)CSc1c(O)c2ccccc2[nH]c1=O	23	23	-121	-5	4	25
O=C(Nc1ccc(OC(F)F)cc1)c1cc[n+]([O-])cc1	nt	nt	4	nt	-2	nt
N=c1oc2cc(O)ccc2cc1C(=O)Nc1ccc(Cl)cc1	nt	nt	20	nt	170*	nt
O=C(CN1CCN(c2ccccc2)CC1)Nc1ccccc1C(F)(F)F	80*	-4	-6	2	1	2
COc1ccc(/C=C/C(=O)c2ccc(Cl)cc2)c(OC)c1	-2	-6	-2	-16	20*	1
O=C(NCc1n[nH]c(=O)c2ccccc12)C1CC(=O)N(c2ccccc2)C1 (stereo unspecified)	nt	nt	nt	nt	8	nt
